Reference: ChEMBL document CHEMBL1799938, “Synthesis and identification of new 4-arylidene curcumin analogues as potential anticancer agents targeting nuclear factor-κB signaling pathway” (J Med Chem, 2010)
Active and inactive are the calls of the source. No cut-off for these calls is given here.

What was measured:
A549 [1] = assay: Growth inhibition of human A549 cells after 48 hrs by sulforhodamine B assay; type: functional; settings: A549, 48 h
[2] = (§1) Inhibition of TNF-alpha-induced NFkappaB nuclear translocation in human A549 cells preincubated for 30 mins before TNFalpha challenge and measured 30 post TNFalpha challenge by fluorescence method; type: cell-based
A549 [3] = assay: Growth inhibition of human A549 cells after 72 hrs by alamar blue method; type: functional; settings: A549, 72 h
Summary of the method: (§2)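 Cells kept in RPMI with 10% FBS and penicillin/streptomycin at 37°C, 5% CO2. Plated in 384-well format, dosed the next day, then incubated 72 hr before Alamar Blue read-out. GI50 is the concentration lowering viability by 50% versus solvent-vehicle control cells at the end of incubation.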

[4] = Growth inhibition of human NCI-H1944 cells after 72 hrs by alamar blue method; type: functional; settings: NCI-H1944, 72 h; summary of the method: as §2
NCI-H460 = assay: Growth inhibition of human H460 cells after 72 hrs by alamar blue method; type: functional; settings: NCI-H460, 72 h; summary of the method: as §2
NCI-H157 = assay: Growth inhibition of human NCI-H157 cells after 72 hrs by alamar blue method; type: functional; settings: NCI-H157, 72 h; summary of the method: as §2
[5] = target: T1, Inhibitor of NF-kappa-B kinase (IKK) (Homo sapiens, UniProt O14920+O15111+Q9Y6K9); assay: Inhibition of IKK in human A549 cells assessed as inhibition of TNF-alpha-induced IkappaB phosphorylation preincubated for 30 mins before TNFalpha challenge; type: cell-based
T1 sequence (O15111 whole entry, one chain of several): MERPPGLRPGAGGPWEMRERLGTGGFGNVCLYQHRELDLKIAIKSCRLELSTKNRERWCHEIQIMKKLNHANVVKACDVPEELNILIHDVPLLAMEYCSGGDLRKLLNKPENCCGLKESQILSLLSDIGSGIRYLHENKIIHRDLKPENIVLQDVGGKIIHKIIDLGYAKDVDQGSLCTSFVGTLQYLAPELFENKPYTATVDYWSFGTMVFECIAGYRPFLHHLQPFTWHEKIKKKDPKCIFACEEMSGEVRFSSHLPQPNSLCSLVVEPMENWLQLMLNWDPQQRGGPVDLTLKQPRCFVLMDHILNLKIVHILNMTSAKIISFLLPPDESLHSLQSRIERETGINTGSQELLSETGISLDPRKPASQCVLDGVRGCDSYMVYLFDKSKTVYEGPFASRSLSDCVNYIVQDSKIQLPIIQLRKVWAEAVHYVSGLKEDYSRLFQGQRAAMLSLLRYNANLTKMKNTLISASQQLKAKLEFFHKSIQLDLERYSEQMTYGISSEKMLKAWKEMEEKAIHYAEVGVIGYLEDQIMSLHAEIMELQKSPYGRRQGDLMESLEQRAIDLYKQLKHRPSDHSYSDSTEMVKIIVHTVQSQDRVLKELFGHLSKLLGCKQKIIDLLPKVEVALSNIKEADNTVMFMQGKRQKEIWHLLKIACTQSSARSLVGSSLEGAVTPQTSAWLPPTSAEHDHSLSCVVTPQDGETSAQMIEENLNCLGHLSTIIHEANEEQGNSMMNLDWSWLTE
T1 sequence (Q9Y6K9 whole entry, one chain of several): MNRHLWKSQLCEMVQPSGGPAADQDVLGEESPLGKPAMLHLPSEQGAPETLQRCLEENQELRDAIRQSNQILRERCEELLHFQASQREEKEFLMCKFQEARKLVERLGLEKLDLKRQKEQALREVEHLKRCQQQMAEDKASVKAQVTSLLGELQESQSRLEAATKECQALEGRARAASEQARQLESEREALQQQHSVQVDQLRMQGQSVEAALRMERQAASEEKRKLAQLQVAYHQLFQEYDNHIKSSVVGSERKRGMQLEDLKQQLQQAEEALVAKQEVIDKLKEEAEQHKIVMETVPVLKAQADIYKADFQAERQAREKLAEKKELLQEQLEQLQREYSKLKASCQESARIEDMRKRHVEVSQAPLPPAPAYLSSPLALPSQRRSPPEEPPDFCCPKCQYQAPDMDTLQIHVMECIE
Summary of the method: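 A549 cells pretreated 30 min with compounds before TNFα (10 ng/ml). Whole-cell NP-40 lysates prepared 7 min after TNFα, run on 12.5% SDS-PAGE and Western blotted with anti-pS32 IκB antibody. Membrane then stripped and reprobed for total IκB.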

[6] = target: T1, Inhibitor of NF-kappa-B kinase (IKK); assay: Inhibition of IKK in human A549 cells assessed as inhibition of TNF-alpha-induced IkappaB degradation at 0.5 to 25 uM preincubated for 4 hrs before TNFalpha challenge measured after 20 mins by Western blot analysis; type: cell-based
Summary of the method: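 A549 cells pretreated with compounds at indicated doses, then TNFα (10 ng/ml) added for a further 20 min. Cells lysed in NP-40 buffer (1.0% NP-40, 10 mM Hepes pH 7.4, 150 mM NaCl, phosphatase and protease inhibitors). Equal lysate volumes run on 12.5% SDS-PAGE, transferred to nitrocellulose, milk-blocked, and total IκB detected by Western blot.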

[7] = target: T2, Inhibitor of nuclear factor kappa-B kinase subunit beta (Homo sapiens) (UniProt O14920); assay: Inhibition of recombinant IKK-beta assessed as inhibition of incorporation of [gamma32P] to GST-IkappaBalpha after 30 mins by scintillation counting
T2 sequence (whole entry): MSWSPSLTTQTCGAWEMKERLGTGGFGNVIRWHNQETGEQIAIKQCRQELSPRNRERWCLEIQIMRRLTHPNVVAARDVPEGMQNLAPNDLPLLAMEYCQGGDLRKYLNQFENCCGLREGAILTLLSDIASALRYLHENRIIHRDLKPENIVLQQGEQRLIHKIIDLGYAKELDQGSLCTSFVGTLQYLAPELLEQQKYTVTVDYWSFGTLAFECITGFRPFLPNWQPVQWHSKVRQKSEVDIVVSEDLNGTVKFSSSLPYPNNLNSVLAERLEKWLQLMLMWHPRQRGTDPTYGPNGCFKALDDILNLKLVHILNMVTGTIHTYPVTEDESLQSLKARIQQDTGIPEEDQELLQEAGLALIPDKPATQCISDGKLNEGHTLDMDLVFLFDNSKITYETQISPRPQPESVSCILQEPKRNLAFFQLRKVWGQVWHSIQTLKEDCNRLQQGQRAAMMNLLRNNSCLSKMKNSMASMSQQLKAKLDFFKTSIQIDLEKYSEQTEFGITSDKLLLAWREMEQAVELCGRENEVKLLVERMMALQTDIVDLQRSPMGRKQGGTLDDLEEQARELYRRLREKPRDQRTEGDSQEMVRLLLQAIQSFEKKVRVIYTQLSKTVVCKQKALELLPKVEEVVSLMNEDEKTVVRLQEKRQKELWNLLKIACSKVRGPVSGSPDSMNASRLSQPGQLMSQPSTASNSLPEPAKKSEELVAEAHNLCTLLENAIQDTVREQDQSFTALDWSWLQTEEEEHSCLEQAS
Summary of the method: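 Activated recombinant IKKβ (40 ng) preincubated with compounds 30 min at room temperature in MOPS buffer pH 7.0. Reaction started with Mg-ATP mix (100 μM ATP, 15 mM MgCl2), 5 μg GST-IκBα and 0.5 μCi [γ-32P]ATP in 25 μl, run 30 min at 30°C. Stopped by boiling in SDS buffer, resolved by 12.5% SDS-PAGE, autoradiographed. Excised bands quantified by scintillation counting.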

A549 [8] = assay: Anticlonogenic activity against human A549 cells assessed as inhibition of colony formation of cells treated at 0.2 uM with test compound after cell plating and every 3 days thereafter and measured on day 9 after colonies formed by SRB assay; type: functional
Summary of the method: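 A549 cells plated at 200 cells/well, incubated overnight, then exposed to compound or DMSO vehicle; medium and compound renewed every 3 days. On day 9, colonies fixed with 10% TCA for 30 min at 4°C, water-washed, SRB-stained and rinsed with 1% acetic acid. Plates scanned, colonies counted and normalized to DMSO control.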

A549 [9] = assay: as §1; type: cell-based

Compound | GI50 (A549 [1]) | IC50 [2] | other results
COc1ccc(/C=C/C(=O)C(=Cc2ccc(C)o2)C(=O)/C=C/c2ccc(OC)c(OC)c2)cc1OC | 1310 nM | 2800 nM | –
COc1ccc(OC)c(C=C(C(=O)/C=C/c2ccc(OC)c(OC)c2)C(=O)/C=C/c2ccc(OC)c(OC)c2)c1 | 530 nM | 1500 nM | –
COc1ccc(/C=C/C(=O)/C=C(O)/C=C/c2ccc(OC)cc2)cc1 | > 25000 nM | > 40000 nM | –
COc1cc(C=C(C(=O)/C=C/c2ccc(O)c(OC)c2)C(=O)/C=C/c2ccc(O)c(OC)c2)ccc1O | 2000 nM | 1000 nM | –
COc1ccc(/C=C/C(=O)C(=CO)C(=O)/C=C/c2ccc(OC)cc2)cc1 | > 25000 nM | > 40000 nM | –
COc1cc(/C=C/C(=O)C(=Cc2ccc(OC)c(OC)c2)C(=O)/C=C/c2ccc(O)c(OC)c2)ccc1O | 430 nM | > 40000 nM | –
COc1ccc(/C=C/C(=O)C(=Cc2ccc(OC)c(OC)c2)C(=O)/C=C/c2ccc(OC)cc2)cc1 | 930 nM | 3300 nM | –
COc1ccc(/C=C/C(=O)C(=Cc2cccc(OC)c2OC)C(=O)/C=C/c2ccc(OC)c(OC)c2)cc1OC | 670 nM | 1500 nM | –
COc1ccc(/C=C/C(=O)C(=Cc2ccc(O)cc2)C(=O)/C=C/c2ccc(OC)c(OC)c2)cc1OC | 420 nM | 1400 nM | –
COc1cc(/C=C/C(=O)/C=C/c2cc(OC)c(OC)c(OC)c2)cc(OC)c1OC | 550 nM | 7900 nM | –
COc1cc(/C=C/C(=O)C(=Cc2cccc(F)c2)C(=O)/C=C/c2ccc(O)c(OC)c2)ccc1O | 360 nM | 1400 nM | –
COc1ccc(OC)c(C=C(C(=O)/C=C/c2ccc(O)c(OC)c2)C(=O)/C=C/c2ccc(O)c(OC)c2)c1 | 670 nM | 1400 nM | –
COc1cc(/C=C/C(=O)C(=CO)C(=O)/C=C/c2ccc(OC(C)=O)c(OC)c2)ccc1OC(C)=O | > 25000 nM | 39300 nM | –
CCc1ccc(C=C(C(=O)/C=C/c2ccc(OC)c(OC)c2)C(=O)/C=C/c2ccc(OC)c(OC)c2)cc1 | 630 nM | 4900 nM | –
COc1ccc(/C=C/C(=O)/C=C/c2cc(OC)c(OC)c(OC)c2)cc1OC | 1210 nM | 9000 nM | –
COc1ccc(/C=C/C(=O)C(=Cc2ccc(N(C)C)cc2)C(=O)/C=C/c2ccc(OC)c(OC)c2)cc1OC | 2620 nM | > 40000 nM | –
COc1ccc(C=C(C(=O)/C=C/c2cc(OC)c(OC)c(OC)c2)C(=O)/C=C/c2cc(OC)c(OC)c(OC)c2)cc1OC | 370 nM | 1000 nM | –
COc1ccc(/C=C/C(=O)/C=C(O)/C=C/c2ccc(OC)c(OC)c2)cc1OC [DIMETHYLCURCUMIN] | 5800 nM | > 40000 nM | –

Compound | GI50 (A549 [1]) | IC50 [2] | other results
COc1cc(/C=C/C(=O)/C=C/c2sccc2C)cc(OC)c1OC | 9310 nM | 24300 nM | –
O=C(/C=C(O)/C=C/c1ccco1)/C=C/c1ccco1 | > 25000 nM | > 40000 nM | –
COc1ccc(C=C(C(=O)/C=C/c2ccc(O)c(OC)c2)C(=O)/C=C/c2ccc(O)c(OC)c2)c(OC)c1 | 690 nM | 1000 nM | –
Cc1ccc(/C=C/C(=O)/C=C(O)/C=C/c2ccc(C)o2)o1 | > 25000 nM | 8500 nM | –
COc1ccc(/C=C/C(=O)C(=Cc2cc(OC)c(OC)c(OC)c2)C(=O)/C=C/c2ccc(OC)cc2)cc1 | 1120 nM | 3800 nM | –
COc1cc(/C=C/C(=O)/C(=C/c2cc(OC)c(OC)c(OC)c2)C(C)=O)cc(OC)c1OC | 530 nM | 4800 nM | –
COc1cc(/C=C/C(=O)C(=Cc2ccc(F)cc2)C(=O)/C=C/c2ccc(O)c(OC)c2)ccc1O | 780 nM | 2700 nM | –
COc1cc(C=C(C(=O)/C=C/c2ccc(OC)c(OC)c2)C(=O)/C=C/c2ccc(OC)c(OC)c2)ccc1O | 530 nM | 1000 nM | GI50 (A549 [3]): 720 nM; GI50 [4]: 70 nM; GI50 (NCI-H460): 130 nM; GI50 (NCI-H157): 160 nM; IC50 [5]: 2800 nM; inhibition [6]: Active; inhibition [7]: Dose-dependent effect; inhibition at 0.2 µM (A549 [8]): 50%
CCc1ccc(C=C(C(=O)/C=C/c2ccc(O)c(OC)c2)C(=O)/C=C/c2ccc(O)c(OC)c2)cc1 | 550 nM | 1800 nM | –
COc1ccc(/C=C/C(=O)C(=CO)C(=O)/C=C/c2ccc(OC)c(OC)c2)cc1OC | > 25000 nM | > 40000 nM | –
COc1ccc(C=C(C(=O)/C=C/c2ccc(OC)c(OC)c2)C(=O)/C=C/c2ccc(OC)c(OC)c2)cc1OC | 310 nM | 1500 nM | –
COc1ccc(/C=C/C(=O)C(=Cc2ccc(F)cc2)C(=O)/C=C/c2ccc(OC)c(OC)c2)cc1OC | 550 nM | 1100 nM | GI50 (A549 [3]): 700 nM; GI50 [4]: 280 nM; GI50 (NCI-H460): 270 nM; GI50 (NCI-H157): 280 nM; inhibition (A549 [9]): Dose-dependent effect; IC50 [5]: 2200 nM; inhibition [6]: Active; inhibition [7]: Dose-dependent effect; inhibition at 0.2 µM (A549 [8]): 50%
COc1cccc(C=C(C(=O)/C=C/c2ccc(O)c(OC)c2)C(=O)/C=C/c2ccc(O)c(OC)c2)c1 | 640 nM | 1300 nM | –
COc1ccc(/C=C/C(=O)C(=Cc2cc(OC)c(OC)c(OC)c2)C(=O)/C=C/c2ccc(OC)c(OC)c2)cc1OC | 230 nM | 1800 nM | –
COc1ccc(C=C(C(=O)/C=C/c2ccc(OC)c(OC)c2)C(=O)/C=C/c2ccc(OC)c(OC)c2)c(OC)c1 | 650 nM | 1700 nM | –
COc1ccc(/C=C/C(=O)C(=Cc2cccc(F)c2)C(=O)/C=C/c2ccc(OC)c(OC)c2)cc1OC | 580 nM | 1300 nM | –
COc1ccc(/C=C/C(=O)C(=Cc2ccc(O)c(OC)c2)C(=O)/C=C/c2ccc(OC)cc2)cc1 | 1640 nM | 3000 nM | –
